Common to all, as to assay type: functional
In experiment [1] the test system is Streptococcus pneumoniae. The experiment in a line: Antimicrobial activity against erythromycin-resistant Streptococcus pneumoniae assessed as susceptible isolates by broth microdilution method in presence of clavulanic acid. An outline of the steps: (§1)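 Isolates were tested by broth microdilution in commercial microtiter trays. Medium was cation-adjusted Mueller-Hinton broth supplemented with 3 to 5% lysed horse blood. MICs were interpreted by CLSI criteria. For penicillin, the pre-2008 breakpoints were applied (susceptible ≤0.06 mg/liter).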

Experiment [2] has as its system Streptococcus pneumoniae. The experiment in a line: Antimicrobial activity against erythromycin-resistant Streptococcus pneumoniae assessed as resistant isolates by broth microdilution method in presence of clavulanic acid. The procedure, abridged: as §1
For experiment [3], the system named is Streptococcus pneumoniae. In words: Antimicrobial activity against erythromycin-resistant Streptococcus pneumoniae by broth microdilution method in presence of clavulanic acid. The procedure, abridged: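 Broth microdilution in commercial pre-made microtiter trays using cation-adjusted Mueller-Hinton broth with 3 to 5% lysed horse blood. Pneumococcal isolates were tested, and MICs were interpreted by CLSI criteria.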

Experiment [4] concerns Streptococcus pneumoniae. The experiment in a line: Antimicrobial activity against erythromycin-resistant Streptococcus pneumoniae assessed as susceptible isolates by broth microdilution method. An outline of the steps: as §1
Experiment [5] concerns Streptococcus pneumoniae. The experiment in a line: Antimicrobial activity against erythromycin-resistant Streptococcus pneumoniae by broth microdilution method. An outline of the steps: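 Isolates were tested by broth microdilution in commercial microtiter trays. Medium was cation-adjusted Mueller-Hinton broth supplemented with 3 to 5% lysed horse blood. MICs were interpreted by CLSI criteria.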

In experiment [6] the test system is Streptococcus pneumoniae. In words: Antimicrobial activity against erythromycin-resistant Streptococcus pneumoniae assessed as resistant isolates by broth microdilution method. The procedure, abridged:
as §1

≈ marks a conversion by molar mass, not a printed value. Where only a bound is given, the exact number is not on record here.

Consider `CC1(C)S[C@@H]2[C@H](NC(=O)[C@H](N)c3ccc(O)cc3)C(=O)N2[C@H]1C(=O)O` [AMOXICILLIN], for which the Activity in the experiment with Streptococcus pneumoniae [1] was found to be 66.7%. The Activity in the experiment with Streptococcus pneumoniae [2] turned out to be 28.4%. In the experiment with Streptococcus pneumoniae [3], the MIC is below 2 µg/mL, the MIC50 was below 2 µg/mL and the MIC90 was above 8 µg/mL.
Turning to `CC[C@H]1OC(=O)[C@H](C)[C@@H](O[C@H]2C[C@@](C)(OC)[C@@H](O)[C@H](C)O2)[C@H](C)[C@@H](O[C@@H]2O[C@H](C)C[C@H](N(C)C)[C@H]2O)[C@](C)(O)C[C@@H](C)CN(C)[C@H](C)[C@@H](O)[C@]1(C)O` [AZITHROMYCIN], the Activity with Streptococcus pneumoniae [4] was 0%. In the experiment on Streptococcus pneumoniae [5], this compound had a minimal inhibitory concentration (MIC) above 2 µg/mL, an MIC50 above 2 µg/mL and an MIC90 above 2 µg/mL. Moreover, the Activity in the experiment with Streptococcus pneumoniae [6] came to 100%.
As for `CO/N=C(\C(=O)N[C@@H]1C(=O)N2C(C(=O)O)=C(COC(C)=O)CS[C@H]12)c1csc(N)n1` [CEFOTAXIME], the Activity in the experiment with Streptococcus pneumoniae [4] came to 62.7%. In the experiment with Streptococcus pneumoniae [5], this compound showed an MIC50 of 1 µg/mL (≈ 2.2 µM) and an MIC90 of 2 µg/mL (≈ 4.39 µM). Moreover, the Activity in the experiment on Streptococcus pneumoniae [6] was determined as 5.9%.
As to `O=C(N[C@H](CO)[C@H](O)c1ccc([N+](=O)[O-])cc1)C(Cl)Cl` [CHLORAMPHENICOL], the results for the Activity in the experiment with Streptococcus pneumoniae [4] and in the experiment with Streptococcus pneumoniae [6] were 66.7% and 33.3%, respectively. Further, the MIC50 in the experiment with Streptococcus pneumoniae [5] was found to be 4 µg/mL (≈ 12.4 µM). In the experiment on Streptococcus pneumoniae [5], this compound registered an MIC90 of 8 µg/mL (≈ 24.8 µM).
Take `CCC[C@@H]1C[C@@H](C(=O)N[C@@H]([C@H]2O[C@H](SC)[C@H](O)[C@@H](O)[C@H]2O)[C@H](C)Cl)N(C)C1` [CLINDAMYCIN]: the Activity with Streptococcus pneumoniae [4] is 30.4%. Also, in the experiment on Streptococcus pneumoniae [5], the MIC50 was above 2 µg/mL and the MIC90 was above 2 µg/mL. In the experiment on Streptococcus pneumoniae [6], the Activity is 67.6%.
Consider `CC[C@H]1OC(=O)[C@H](C)[C@@H](O[C@H]2C[C@@](C)(OC)[C@@H](O)[C@H](C)O2)[C@H](C)[C@@H](O[C@@H]2O[C@H](C)C[C@H](N(C)C)[C@H]2O)[C@](C)(O)C[C@@H](C)C(=O)[C@H](C)[C@@H](O)[C@]1(C)O` [ERYTHROMYCIN], for which the Activity in the experiment with Streptococcus pneumoniae [4] is on record as 0%. In addition, in the experiment on Streptococcus pneumoniae [5], the minimum inhibitory concentration (MIC) is above 2 µg/mL, the MIC50 was above 2 µg/mL and the MIC90 was above 2 µg/mL. Also, in the experiment with Streptococcus pneumoniae [6], the Activity worked out at 100%.
For `COc1c(N2CCNC(C)C2)c(F)cc2c(=O)c(C(=O)O)cn(C3CC3)c12` (stereo not drawn) [GATIFLOXACIN], in the experiment with Streptococcus pneumoniae [4], the Activity worked out at 100%. In the experiment with Streptococcus pneumoniae [5], this compound registered an MIC below 0.5 µg/mL, an MIC50 below 0.5 µg/mL and an MIC90 below 0.5 µg/mL. Further, the Activity with Streptococcus pneumoniae [6] is reported as 0%.
For the compound `C[C@H]1COc2c(N3CCN(C)CC3)c(F)cc3c(=O)c(C(=O)O)cn1c23.C[C@H]1COc2c(N3CCN(C)CC3)c(F)cc3c(=O)c(C(=O)O)cn1c23.O` [LEVOFLOXACIN], the figures for the Activity in the experiment with Streptococcus pneumoniae [4] and with Streptococcus pneumoniae [6] were 100% and 0%, respectively. This compound showed an MIC50 against Streptococcus pneumoniae [5] of 1 µg/mL. The same compound showed an MIC90 in the experiment with Streptococcus pneumoniae [5] of 1 µg/mL.
Consider `CC(=O)NC[C@H]1CN(c2ccc(N3CCOCC3)c(F)c2)C(=O)O1` [LINEZOLID], for which the Activity in the experiment with Streptococcus pneumoniae [4] was 100%. In the experiment with Streptococcus pneumoniae [5], the MIC50 was determined as 1 µg/mL (≈ 2.96 µM) and the MIC90 amounted to 1 µg/mL (≈ 2.96 µM). In addition, the Activity in the experiment on Streptococcus pneumoniae [6] turned out to be 0%.
Consider `C[C@@H](O)[C@H]1C(=O)N2C(C(=O)O)=C(S[C@@H]3CN[C@H](C(=O)N(C)C)C3)[C@H](C)[C@H]12` [MEROPENEM], for which, in the experiment on Streptococcus pneumoniae [4], the Activity is given as 33.3%. Moreover, in the experiment on Streptococcus pneumoniae [5], the MIC50 is 0.5 µg/mL (≈ 1.3 µM) and the MIC90 was found to be 1 µg/mL (≈ 2.61 µM). The Activity in the experiment with Streptococcus pneumoniae [6] is on record as 34.3%.
`COc1c(N2C[C@@H]3CCCN[C@@H]3C2)c(F)cc2c(=O)c(C(=O)O)cn(C3CC3)c12` [MOXIFLOXACIN]: the Activity in the experiment with Streptococcus pneumoniae [4] is 100%; in the experiment with Streptococcus pneumoniae [6] it was 0%.
Regarding `CC1(C)S[C@@H]2[C@H](NC(=O)Cc3ccccc3)C(=O)N2[C@H]1C(=O)O` [PENICILLIN G], the Activity in the experiment with Streptococcus pneumoniae [4] was determined as 24.5%. Also, in the experiment with Streptococcus pneumoniae [5], the MIC50 was found to be 2 µg/mL (≈ 5.98 µM) and the MIC90 is 4 µg/mL (≈ 12 µM). Besides, the Activity in the experiment on Streptococcus pneumoniae [6] turned out to be 68.6%.
`CN(C)[C@@H]1C(O)=C(C(N)=O)C(=O)[C@@]2(O)C(O)=C3C(=O)c4c(O)cccc4[C@@](C)(O)[C@H]3C[C@@H]12` [TETRACYCLINE]: the Activity in the experiment on Streptococcus pneumoniae [4] turned out to be 24.5%. In the experiment with Streptococcus pneumoniae [5], this compound came in with an MIC50 of at least 8 µg/mL and an MIC90 of at least 8 µg/mL. For the same compound, the Activity in the experiment on Streptococcus pneumoniae [6] is given as 74.5%.
For the compound `CN[C@H](CC(C)C)C(=O)N[C@H]1C(=O)N[C@@H](CC(N)=O)C(=O)N[C@H]2C(=O)N[C@H]3C(=O)N[C@H](C(=O)N[C@H](C(=O)O)c4cc(O)cc(O)c4-c4cc3ccc4O)[C@H](O)c3ccc(c(Cl)c3)Oc3cc2cc(c3O[C@@H]2O[C@H](CO)[C@@H](O)[C@H](O)[C@H]2O[C@H]2C[C@](C)(N)[C@H](O)[C@H](C)O2)Oc2ccc(cc2Cl)[C@H]1O` [VANCOMYCIN], in the experiment on Streptococcus pneumoniae [4], the Activity worked out at 100%. Besides, in the experiment on Streptococcus pneumoniae [5], the MIC50 is below 0.5 µg/mL and the MIC90 is below 0.5 µg/mL. Further, in the experiment with Streptococcus pneumoniae [6], the Activity turned out to be 0%.

The values above are taken from ChEMBL document CHEMBL1671681, “Distribution of serotypes, genotypes, and resistance determinants among macrolide-resistant Streptococcus pneumoniae isolates” (2010).
